Active and inactive are the calls of the source. No cut-off for these calls is given here.
Experiments:
Mus musculus [1] = test: In vivo antitumor activity was evaluated on L1210 leukemia model and weight change in tumors was determined at 20 mg/kg dosage concentration; type: functional
Mus musculus [2] = test: In vivo antitumor activity was evaluated on L1210 leukemia model and number of survivors (animals) was determined at 20 mg/kg dosage concentration; type: functional
Summary of the method: (§1)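 L1210 leukemia, 10^5 viable cells inoculated ip on day 0 into CDF1 hybrid male or female mice, 10 mice per group. Compounds were given ip in distilled water (0.1 mL/10 g body weight) on days 1-5. Vehicle controls were treated the same way. NCI protocols were followed. T/C = median survival day of treated mice / median survival day of vehicle controls × 100.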

Mus musculus [3] = test: In vivo antitumor activity was determined against P388 leukemia cells expressed as number of animals survived; type: functional
Summary of the method: (§2)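 P388 leukemia, 10^6 viable cells inoculated ip on day 0 into CDF1 hybrid male or female mice, 10 mice per group. Compounds were given ip in distilled water (0.1 mL/10 g body weight) at various doses on days 1-5. Vehicle controls were treated the same way. NCI protocols were followed.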

Mus musculus [4] = test: In vivo antitumor activity was evaluated on L1210 leukemia model and median survival day was determined at 20 mg/kg dosage concentration; type: functional; summary of the method: as §1
Mus musculus [5] = test: In vivo antitumor activity was evaluated on L1210 leukemia model and percent of treated/control of tumor cells was determined at 20 mg/kg dosage concentration; type: functional; summary of the method: as §1
Calf thymus DNA = test: Binding affinity for DNA by ethidium bromide displacement assay; type: nucleic-acid assay; details: Bos taurus
Summary of the method: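 Competitive ethidium bromide displacement with calf thymus DNA at 10 µg/mL in 20 mM Na phosphate buffer, 0.1 M NaCl, 1 mM EDTA, pH 7.4. The apparent DNA affinity constant is given in 10^6 M^-1 ± standard deviation, from 6 values across two independent experiments.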

Mus musculus [6] = test: In vivo antitumor activity was determined against P388 leukemia cells expressed as treated/control at the dose of 60 mg/kg; T = toxic at this dose; type: organism-based; set-up: dose 60 mg/kg
Summary of the method: (§3)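 Following NCI protocols, 10^6 viable P388 leukemia cells were inoculated ip on day 0 into male or female CDF1 hybrid mice, 10 per test group. Compounds in distilled water were given ip (0.1 mL/10 g body weight) at various doses on days 1–5. T/C = median survival day of treated / median survival day of negative controls × 100.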

Mus musculus [7] = test: In vivo antitumor activity was determined against P388 leukemia cells expressed as treated/control at the dosage of (0.3-40)mg/kg; IA= inactive; type: functional, organism-based; summary of the method: as §3
[8] = In vitro cytotoxicity against L1210 cells was determined after 48 hours of incubation; type: cell-based; details: mouse, read-out: ID50
Summary of the method: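 Exponentially growing L1210 cells were cultured in RPMI 1640 with 2 mM glutamine, penicillin/streptomycin and 10% fetal calf serum, under 5% CO2 at 37 °C. Drugs dissolved in distilled water were added to cells at 0.8 × 10^5 cells/mL for 48 h, then cells were counted. ID50 was estimated by regression of dose-response data, as the mean of two values from two independent experiments.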

Mus musculus [9] = test: In vivo antitumor activity was evaluated on L1210 leukemia model and weight change in tumors was determined at 80 mg/kg dosage concentration.; type: functional
Mus musculus [10] = test: In vivo antitumor activity was evaluated on L1210 leukemia model and number of survivors (animals) was determined at 30 mg/kg dosage concentration; number of survivors given as 0/10; type: functional; summary of the method: as §1
Mus musculus [11] = test: In vivo antitumor activity was evaluated on L1210 leukemia model and median survival day was determined at 15 mg/kg dosage concentration.; type: functional; summary of the method: as §1
Mus musculus [12] = test: In vivo antitumor activity was evaluated on L1210 leukemia model and median survival day was determined at 80 mg/kg dosage concentration.; type: functional; summary of the method: as §1
Mus musculus [13] = test: In vivo antitumor activity was evaluated on L1210 leukemia model and median survival day was determined at 5 mg/kg dosage concentration; type: functional; summary of the method: as §1
Mus musculus [14] = test: In vivo antitumor activity was evaluated on L1210 leukemia model and weight change in tumors was determined at 60 mg/kg dosage concentration.; type: functional
Mus musculus [15] = test: In vivo antitumor activity was determined against P388 leukemia cells expressed as treated/control at the dosage of 20 mg/kg; type: functional; summary of the method: as §3
Mus musculus [16] = test: In vivo antitumor activity was determined against P388 leukemia cells expressed as treated/control at the dosage of 10 mg/kg; type: functional; summary of the method: as §3
Mus musculus [17] = test: In vivo antitumor activity was evaluated on L1210 leukemia model and weight change in tumors was determined at 5 mg/kg dosage concentration; type: functional
Mus musculus [18] = test: In vivo antitumor activity was evaluated on L1210 leukemia model and percent of treated/control of tumor cells was determined at 80 mg/kg dosage concentration.; type: functional
Summary of the method: as §3, with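 “10^5” for “10^6”, “L1210” for “P388”, “dosed” for “given”, “daily” for “at various doses”, “treated mice” for “treated”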

Mus musculus [19] = test: In vivo antitumor activity was evaluated on L1210 leukemia model and weight change in tumors was determined at 15 mg/kg dosage concentration.; type: functional
Mus musculus [20] = test: In vivo antitumor activity was evaluated on L1210 leukemia model and number of survivors (animals) was determined at 80 mg/kg dosage concentration; number of survivors given as 0/10; type: functional; summary of the method: as §1
Mus musculus [21] = test: In vivo antitumor activity was evaluated on L1210 leukemia model and percent of treated/control of tumor cells was determined at 5 mg/kg dosage concentration; type: functional
Summary of the method: as §3, with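 “10^5” for “10^6”, “L1210” for “P388”, “dosed” for “given”, “daily” for “at various doses”, “treated mice” for “treated”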

Mus musculus [22] = test: In vivo antitumor activity was evaluated on L1210 leukemia model and weight change in tumors was determined at 2.5 mg/kg dosage concentration; type: functional
Mus musculus [23] = test: In vivo antitumor activity was evaluated on L1210 leukemia model and median survival day was determined at 60 mg/kg dosage concentration.; type: functional; summary of the method: as §1
Mus musculus [24] = test: In vivo antitumor activity was evaluated on L1210 leukemia model and number of survivors (animals) was determined at 15 mg/kg dosage concentration; number of survivors given as 0/10; type: functional; summary of the method: as §1
Mus musculus [25] = test: In vivo antitumor activity was evaluated on L1210 leukemia model and median survival day was determined at 30 mg/kg dosage concentration; type: functional; summary of the method: as §1
Mus musculus [26] = test: In vivo antitumor activity was evaluated on L1210 leukemia model and weight change in tumors was determined at 30 mg/kg dosage concentration; type: functional
Mus musculus [27] = test: In vivo antitumor activity was evaluated on L1210 leukemia model and percent of treated/control of tumor cells was determined at 15 mg/kg dosage concentration.; type: functional
Summary of the method: as §3, with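 “10^5” for “10^6”, “L1210” for “P388”, “dosed” for “given”, “daily” for “at various doses”, “treated mice” for “treated”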

Mus musculus [28] = test: In vivo antitumor activity was evaluated on L1210 leukemia model and median survival day was determined at 2.5 mg/kg dosage concentration; type: functional; summary of the method: as §1
Mus musculus [29] = test: In vivo antitumor activity was determined against P388 leukemia cells expressed as number of; type: functional; summary of the method: as §2
Mus musculus [30] = test: In vivo antitumor activity was determined against P388 leukemia cells expressed as treated/control at the dosage of 40 mg/kg; type: functional; summary of the method: as §3
Mus musculus [31] = test: In vivo antitumor activity was evaluated on L1210 leukemia model and number of survivors (animals) was determined at 60 mg/kg dosage concentration; number of survivors given as 1/10; type: functional; summary of the method: as §1
Mus musculus [32] = test: In vivo antitumor activity was evaluated on L1210 leukemia model and percent of treated/control of tumor cells was determined at 60 mg/kg dosage concentration.; type: functional
Summary of the method: as §3, with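 “10^5” for “10^6”, “L1210” for “P388”, “dosed” for “given”, “daily” for “at various doses”, “treated mice” for “treated”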

Mus musculus [33] = test: In vivo antitumor activity was evaluated on L1210 leukemia model and number of survivors (animals) was determined at 5 mg/kg dosage concentration; number of survivors given as 0/10; type: functional; summary of the method: as §1
Mus musculus [34] = test: In vivo antitumor activity was evaluated on L1210 leukemia model and number of survivors (animals) was determined at 2.5 mg/kg dosage concentration; number of survivors given as 0/10; type: functional; summary of the method: as §1
Mus musculus [35] = test: In vivo antitumor activity was evaluated on L1210 leukemia model and percent of treated/control of tumor cells was determined at 30 mg/kg dosage concentration; type: functional
Summary of the method: as §3, with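 “10^5” for “10^6”, “L1210” for “P388”, “dosed” for “given”, “daily” for “at various doses”, “treated mice” for “treated”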

Mus musculus [36] = test: In vivo antitumor activity was evaluated on L1210 leukemia model and percent of treated/control of tumor cells was determined at 2.5 mg/kg dosage concentration; type: functional
Summary of the method: as §3, with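 “10^5” for “10^6”, “L1210” for “P388”, “dosed” for “given”, “daily” for “at various doses”, “treated mice” for “treated”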

Mus musculus [37] = test: In vivo antitumor activity was determined against P388 leukemia cells expressed as treated/control at the dosage of 50 mg/kg; type: functional; summary of the method: as §3
Mus musculus [38] = test: In vivo antitumor activity was determined against P388 leukemia cells expressed as treated/control at the dose of 40 mg/kg; type: functional; summary of the method: as §3
Mus musculus [39] = test: In vivo antitumor activity was determined against P388 leukemia cells expressed as treated/control at the dose of 10 mg/kg; type: functional; summary of the method: as §3
Mus musculus [40] = test: In vivo antitumor activity was determined against P388 leukemia cells expressed as treated/control at the dose of 5 mg/kg; type: functional; summary of the method: as §3
Mus musculus [41] = test: In vivo antitumor activity was determined against P388 leukemia cells expressed as treated/control at the dose of 20 mg/kg; type: functional; summary of the method: as §3

O=c1[nH]cc(F)c(=O)[nH]1 [FLUOROURACIL]
Weight changes (Mus musculus [1]): 0.1 g | Survivors (Mus musculus [2]): 10 | Survivors (Mus musculus [3]): 0 | Median survival day (Mus musculus [4]): 18 | T/C (Mus musculus [5]): 196%

CCN(CC)CCCNc1ncc(C)c2c1c1cnccc1n2CC
K aff (Calf thymus DNA): 17000 M⁻¹ | T/C (Mus musculus [6]): Toxic | T/C (Mus musculus [7]): inactive | CC50 at 48 h [8]: 1400 nM

CCN(CC)CCCNc1ncc(C)c2c1c1cnccc1n2C
Weight changes (Mus musculus [9]): -2.3 g | Survivors (Mus musculus [10]): 0 | Median survival day (Mus musculus [11]): 13.75 | Median survival day (Mus musculus [12]): 9.1 | Median survival day (Mus musculus [13]): 12.75 | Weight changes (Mus musculus [14]): -2.3 g | T/C (Mus musculus [15]): 164 | K aff (Calf thymus DNA): 40000 M⁻¹ | T/C (Mus musculus [16]): 147 | Weight changes (Mus musculus [17]): -0.3 g | T/C (Mus musculus [18]): 99% | Weight changes (Mus musculus [19]): 0.8 g | Survivors (Mus musculus [20]): 0 | T/C (Mus musculus [21]): 138% | Weight changes (Mus musculus [22]): 0.7 g | Median survival day (Mus musculus [23]): 18 | Survivors (Mus musculus [24]): 0 | Median survival day (Mus musculus [25]): 17.25 | Weight changes (Mus musculus [26]): 0.2 g | T/C (Mus musculus [27]): 149% | Median survival day (Mus musculus [28]): 10.9 | Survivors (Mus musculus [29]): 3 | T/C (Mus musculus [30]): 172 | Survivors (Mus musculus [31]): 1 | T/C (Mus musculus [32]): 196% | Survivors (Mus musculus [33]): 0 | Survivors (Mus musculus [34]): 0 | T/C (Mus musculus [35]): 187.5% | T/C (Mus musculus [36]): 118% | T/C (Mus musculus [37]): 207

Cc1cnc(NCCCN(C)C)c2c3cnccc3n(C)c12
T/C (Mus musculus [38]): 173 | K aff (Calf thymus DNA): 40000 M⁻¹ | T/C (Mus musculus [39]): 150 | T/C (Mus musculus [40]): 136 | T/C (Mus musculus [41]): 167

— ChEMBL document CHEMBL1123837, “1-Amino-substituted 4-methyl-5H-pyrido[3',4':4,5]pyrrolo[3,2-c]pyridines: a new class of antineoplastic agents” (J Med Chem, 1987)
